For test [1], the system named is Human immunodeficiency virus 1. The test can be described thus: Antiviral activity against wild type HIV1 assessed as inhibitory effect on virus infected cells at 10 uM by cell based inhibition assay. The class given is functional. The method, boiled down: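 Single-round assay of the early stage: SupT1 cells were first infected with pseudotyped HIV-1, then exposed to compound at 10 μM for 48 h. Luciferase activity was measured and expressed as percent inhibition.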

For test [2], the target named is T1, Human immunodeficiency virus type 1 reverse transcriptase (Human immunodeficiency virus 1, UniProt Q72547). The test can be described thus: Inhibition of HIV-1 NL4-3 reverse transcriptase expressed in Escherichia coli assessed as polymerization by one-step real-time RT-PCR assay.
Test [3] deals with Human immunodeficiency virus type 1 protease (Human immunodeficiency virus 1, UniProt Q72874). The test can be described thus: Inhibition of recombinant HIV1 protease measured assessed as hydrolysis of fluorogenic substrate by FRET assay. The method, boiled down:
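Wild-type HIV-1 protease activity was read by FRET. Each assay was run in triplicate. IC50 values are means (±1 standard deviation) from three independent experiments.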

Test [4] concerns Human immunodeficiency virus 1. Nature of the test: Antiviral activity against wild type HIV1 assessed as inhibitory effect on virus producing cells at 10 uM by cell based inhibition assay. The class given is functional. The method, boiled down:
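Late-stage single-round assay: compound at 10 μM was added to the medium of virus-producing cells 5 h after transfection and incubated 48 h. Pseudotyped virus from the supernatant then infected SupT1 cells for 48 h. Luciferase in the newly infected cells gave percent inhibition. Quadruplicate.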

Test [5] addresses T1, Human immunodeficiency virus type 1 reverse transcriptase. Nature of the test: Inhibition of HIV-1BH10 reverse transcriptase expressed in Escherichia coli assessed as polymerization by one-step real time RT-PCR assay. In general terms: Quantitative PCR measures a nucleic acid by following its amplification.
Test [6] concerns Human immunodeficiency virus 1. Nature of the test: Antiviral activity against wild type HIV1 infected in human SupT1 cells assessed as inhibitory effect at 100 nM by cell based inhibition assay. The class given is functional. The conditions noted are these: Human immunodeficiency virus 1, SUP-T1. The method, boiled down:
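1×10^6 SupT1 cells were infected with HIV-1 NL4-3 by spin infection, with 10 µg/mL polybrene and test agent at 100 nM present during infection. Activity is expressed as percent inhibition of viral growth.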

Molecules are shown by their SMILES. Some results are limits rather than exact numbers.

The term inhibition denotes the drop in the measured response relative to a control, in per cent. Usually IC50 stands for the concentration that gives 50% inhibition. With `COc1ccc(S(=O)(=O)N(CC(C)C)C[C@@H](O)[C@H](Cc2ccccc2)NC(=O)c2cc3ccc(OC)cc3oc2=O)cc1`, the inhibition at 10 µM in test [1] stood at 8.28%. Also, the IC50 is 370 µM in test [2] and 0.0467 µM in test [3].

With `COc1ccc(S(=O)(=O)N(CC(C)C)C[C@@H](O)[C@H](Cc2ccccc2)NC(=O)c2ccc3oc(=O)ccc3c2)cc1`, the inhibition at 10 µM in test [1] was found to be 1.26%; in test [4], 99.5%. Further, the IC50 in test [2] was found to be 597 µM; in test [3], 0.00184 µM.

With `COc1ccc(S(=O)(=O)N(CC(C)C)C[C@@H](O)[C@H](Cc2ccccc2)NCc2cc(=O)oc3cc(O)ccc23)cc1`, the inhibition at 10 µM in test [4] amounted to 88.8%. The IC50 in test [3] worked out at 0.053 µM.

On to `Cc1cc(=O)oc2cc(OC(=O)N[C@@H](Cc3ccccc3)[C@H](O)CN(CC(C)C)S(=O)(=O)c3ccc([N+](=O)[O-])cc3)ccc12`, for which the IC50 in test [5] was greater than 1000 µM; in test [3] it was 1.02 µM.

With `CC(C)CN(C[C@@H](O)[C@H](Cc1ccccc1)NC(=O)c1cc2ccccc2oc1=O)S(=O)(=O)c1ccc([N+](=O)[O-])cc1`, the IC50 in test [5] is greater than 1000 µM; in test [3], 0.298 µM. The inhibition at 10 µM in test [1] was 27.1%.

With `CC(C)CN(C[C@@H](O)[C@H](Cc1ccccc1)NC(=O)c1cc2ccccc2oc1=O)S(=O)(=O)c1ccc(N)cc1`, the inhibition at 10 µM in test [1] amounted to 1.34%. Besides, the IC50 in test [2] came to 75.3 µM; in test [3] it was 0.156 µM.

With `COc1ccc2c(CC(=O)N[C@@H](Cc3ccccc3)[C@H](O)CN(CC(C)C)S(=O)(=O)c3ccc(N)cc3)cc(=O)oc2c1`, the inhibition at 10 µM in test [1] was 7.72%. The IC50 in test [2] worked out at 411 µM; in test [3], 0.0154 µM.

As to `CC(C)CN(C[C@@H](O)[C@H](Cc1ccccc1)NC(=O)c1cc2ccc(O)cc2oc1=O)S(=O)(=O)c1ccc(N)cc1`, the inhibition at 10 µM in test [1] worked out at 27%. Besides, the IC50 is 554 µM in test [2] and 0.0277 µM in test [3].

For the compound `CC(C)CN(C[C@@H](O)[C@H](Cc1ccccc1)NCc1cc(=O)oc2cc(O)ccc12)S(=O)(=O)c1ccc([N+](=O)[O-])cc1`, the inhibition at 10 µM in test [4] stood at 73.2%. In test [3], the IC50 came to 0.14 µM.

With `CC(C)CN(C[C@@H](O)[C@H](Cc1ccccc1)NC(=O)Cc1cc(=O)oc2cc(O)ccc12)S(=O)(=O)c1ccc([N+](=O)[O-])cc1`, the inhibition at 10 µM in test [1] stood at 3.91%; in test [4], 73.4%. Moreover, the IC50 in test [2] was 367 µM; in test [3], 0.0111 µM.

`COc1ccc(S(=O)(=O)N(CC(C)C)C[C@@H](O)[C@H](Cc2ccccc2)NC(=O)Cc2cc(=O)oc3cc(OC)ccc23)cc1`: in test [1], the inhibition at 10 µM is 17.7%. Further, the IC50 amounted to 242 µM in test [2] and 0.0155 µM in test [3].

Consider `CC(C)CN(C[C@@H](O)[C@H](Cc1ccccc1)NC(=O)c1cc2ccc(O)cc2oc1=O)S(=O)(=O)c1ccc([N+](=O)[O-])cc1`, for which the inhibition at 10 µM was determined as 91% in test [1] and 74% in test [4]. The IC50 stood at 189 µM in test [2] and 0.0621 µM in test [3].

As for `CC(C)CN(C[C@@H](O)[C@H](Cc1ccccc1)NC(=O)Cc1cc(=O)oc2cc(O)ccc12)S(=O)(=O)c1ccc(N)cc1`, the results for the IC50 in test [5] and in test [3] were greater than 1000 µM and 0.0379 µM, respectively. Moreover, the inhibition at 10 µM in test [4] was 17.9%.

Regarding `COc1ccc2c(CC(=O)N[C@@H](Cc3ccccc3)[C@H](O)CN(CC(C)C)S(=O)(=O)c3ccc([N+](=O)[O-])cc3)cc(=O)oc2c1`, in test [1], the inhibition at 10 µM turned out to be 43.7%. In addition, the IC50 in test [2] came out at 373 µM; in test [3] it was 0.0558 µM.

With `CC(C)CN(C[C@@H](O)[C@H](Cc1ccccc1)NC(=O)Cc1cc(=O)oc2cc(N(C)C)ccc12)S(=O)(=O)c1ccc([N+](=O)[O-])cc1`, the IC50 in test [5] was greater than 1000 µM; in test [3], 0.276 µM. In addition, the inhibition at 10 µM in test [1] came to 14.7%.

As for `CC(C)CN(C[C@@H](O)[C@H](Cc1ccccc1)NC(=O)c1ccc2oc(=O)ccc2c1)S(=O)(=O)c1ccc([N+](=O)[O-])cc1`, the IC50 is greater than 1000 µM in test [5] and 0.0026 µM in test [3]. Besides, in test [4], the inhibition at 10 µM was 98.5%.

In the case of `COc1ccc(S(=O)(=O)N(CC(C)C)C[C@@H](O)[C@H](Cc2ccccc2)NC(=O)Oc2ccc3c(C)cc(=O)oc3c2)cc1`, the values for the IC50 in test [5] and in test [3] were greater than 1000 µM and 0.16 µM, respectively.

On to `COc1ccc(S(=O)(=O)N(CC(C)C)C[C@@H](O)[C@H](Cc2ccccc2)NC(=O)c2cc3ccc(O)cc3oc2=O)cc1`, for which the inhibition at 10 µM in test [1] turned out to be 12.3%. The IC50 worked out at 421 µM in test [2] and 0.0395 µM in test [3].

Turning to `O=C1Nc2ccc(Cl)cc2[C@@](C#CC2CC2)(C(F)(F)F)O1` [EFAVIRENZ], the inhibition at 10 µM in test [4] worked out at 100%.

On to `Cc1ccnc2c1NC(=O)c1cccnc1N2C1CC1` [NEVIRAPINE], for which, in test [6], the inhibition at 0.1 µM worked out at 77%.

In the case of `COc1ccc(S(=O)(=O)N(CC(C)C)C[C@@H](O)[C@H](Cc2ccccc2)NC(=O)c2cc3ccccc3oc2=O)cc1`, the inhibition at 10 µM in test [1] worked out at 44.8%. In addition, the IC50 in test [2] is 474 µM; in test [3] it was 0.0728 µM.

As to `COc1ccc2cc(C(=O)N[C@@H](Cc3ccccc3)[C@H](O)CN(CC(C)C)S(=O)(=O)c3ccc(N)cc3)c(=O)oc2c1`, in test [1], the inhibition at 10 µM is 23.2%. For the same compound, the IC50 in test [2] came out at 706 µM; in test [3], 0.102 µM.

In the case of `CC(C)CN(C[C@@H](O)[C@H](Cc1ccccc1)NC(=O)O[C@H]1CO[C@H]2OCC[C@H]21)S(=O)(=O)c1ccc(N)cc1`, in test [4], the inhibition at 10 µM was determined as 30.8%.

For the compound `COc1ccc(S(=O)(=O)N(CC(C)C)C[C@@H](O)[C@H](Cc2ccccc2)NC(=O)Oc2c3occc3cc3ccc(=O)oc23)cc1`, the IC50 was greater than 1000 µM in test [5] and 0.12 µM in test [3].

For `CC(C)CN(C[C@@H](O)[C@H](Cc1ccccc1)NC(=O)Oc1c2occc2cc2ccc(=O)oc12)S(=O)(=O)c1ccc([N+](=O)[O-])cc1`, the IC50 was greater than 1000 µM in test [5] and 1.53 µM in test [3].

For the compound `COc1ccc(S(=O)(=O)N(CC(C)C)C[C@@H](O)[C@H](Cc2ccccc2)NC(=O)Cc2cc(=O)oc3cc(O)ccc23)cc1`, the IC50 turned out to be 459 µM in test [2] and 0.00162 µM in test [3]. Besides, the inhibition at 10 µM in test [4] amounted to 82.9%. In test [6], the inhibition at 0.1 µM is 45.5%.

In the case of `CC(C)CN(C[C@@H](O)[C@H](Cc1ccccc1)NC(=O)Cc1cc(=O)oc2cc(N(C)C)ccc12)S(=O)(=O)c1ccc(N)cc1`, the inhibition at 10 µM in test [1] was found to be 18.4%. For the same compound, the IC50 in test [2] worked out at 572 µM; in test [3] it was 0.0751 µM.

Regarding `CC(C)CN(C[C@@H](O)[C@H](Cc1ccccc1)NC(=O)c1ccc2oc(=O)ccc2c1)S(=O)(=O)c1ccc(N)cc1`, the inhibition at 10 µM in test [1] turned out to be 5.61%; in test [4], 98.7%. For the same compound, the IC50 in test [2] came to 398 µM; in test [3] it was 0.0004 µM.

Consider `COc1ccc2cc(C(=O)N[C@@H](Cc3ccccc3)[C@H](O)CN(CC(C)C)S(=O)(=O)c3ccc([N+](=O)[O-])cc3)c(=O)oc2c1`, for which the figures for the IC50 in test [5] and in test [3] were greater than 1000 µM and 0.221 µM, respectively. Besides, in test [1], the inhibition at 10 µM is 0.45%.

As to `COc1ccc(S(=O)(=O)N(CC(C)C)C[C@@H](O)[C@H](Cc2ccccc2)NC(=O)Cc2cc(=O)oc3cc(N(C)C)ccc23)cc1`, the inhibition at 10 µM in test [1] came to 43.8%. Further, the values for the IC50 in test [2] and in test [3] were 355 µM and 0.211 µM, respectively.

The values are drawn from ChEMBL document CHEMBL4680127, “Rational design and Structure-Activity relationship of coumarin derivatives effective on HIV-1 protease and partially on HIV-1 reverse transcriptase” (Eur J Med Chem, 2020).
